# Source: PMC5697680 (Clinical Pharmacology in Drug Development, 2017)
# Tests used:
# Tolerability assessment = type: in vivo, healthy adults
# How it was run: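 Healthy adults (18-65 years) got five single oral 20 mg doses of test compound (granule suspension or dispersible tablet in low- or high-mineral water, immediate or after 30-minute hold). Dosing followed a Latin square, fasted in the morning, with at least 7 days' washout. AEs and SAEs were recorded from first dose to follow-up at least 7 days post-dose, along with labs, vital signs, ECG and physical exams. Results were summarized as subject numbers and percentages.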
# [1] = cited from earlier work
# [2] = tested on: OCT2/MATE renal transporter; conditions: results in increased exposure to OCT2 substrates such as metformin; cited from earlier work
structure (smiles),measurement,setting,value
"C[C@@H]1CCO[C@H]2Cn3cc(C(=O)NCc4ccc(F)cc4F)c(=O)c(O)c3C(=O)N12 [DTG, Dolutegravir]","AEs reported, number of subjects","Tolerability assessment; 15 participants, all five single 20 mg treatments",9 subjects
same,"SAEs, AEs leading to withdrawal, or deaths","Tolerability assessment; 15 participants, all treatments",No SAEs
same,"drug‐related AEs (nausea, mild), number of subjects","Tolerability assessment; two reports of nausea in one subject, resolved on the same day",1 n
same,reduction of DTG exposure by magnesium‐ and aluminum‐containing antacid,[1]; concomitant administration,70%
same,reduction of DTG plasma exposure by calcium supplement,[1]; fasting conditions,39%
same,reduction of DTG plasma exposure by iron supplement,[1]; fasting conditions,54%
same,effect on OCT2/MATE renal transporter,[2],inhibition
